Results published in ChEMBL document CHEMBL1795294, “Modulation of the activity of histone acetyltransferases by long chain alkylidenemalonates (LoCAMs)” (Bioorg Med Chem, 2011).
Calls of active or inactive are those of the source. The calls are words filed in the database; no cut-off is given here.

Experiments:
[1] = target: CREB-binding protein (Homo sapiens) (UniProt Q92793); experiment: Inhibition of human recombinant KAT3A expressed in Escherichia coli BL21 using histone H4 peptide as substrate at 50 uM after 2 hrs relative to control
Outline: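 Recombinant CBP fragment (aa 1098–1877) from E. coli BL21, affinity purified. Spotted on P81 paper in triplicate, washed with TCA/acetone, scintillation DPM compared with negative control, expressed as %.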

[2] = target: Histone acetyltransferase KAT2B (Homo sapiens) (UniProt Q92831); experiment: Inhibition of human recombinant KAT2B using histone H4 peptide as substrate at 50 uM after 2 hrs
Outline: (§1)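 Human PCAF (200 ng) in KAT buffer with 10 µg histone H4 peptide (aa 2–24), 20 µM acetyl-CoA with 0.5 µCi/mL [3H]-acetyl-CoA, and compound at 50 µM final, 2 h at 37 °C. Spotted on P81 paper in triplicate, washed with TCA then acetone, scintillation counted. Activity given as % of untreated control (100%).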

U-937 [3] = experiment: Inhibition of histone acetyltransferase in human U937 cells assessed as increase of histone H3 acetylation level at 50 uM after 15 mins by Western blotting; assay type: cell-based
Outline: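 U937 cells treated at 50 µM. Histones prepared by Triton extraction buffer lysis, then overnight 0.2 M HCl extraction at 4 °C, Bradford quantitation. Immunoblot with pan-acetyl-H3 antibody (1:1000), Ponceau Red staining as loading check.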

U-937 [4] = experiment: Cell cycle arrest in human U937 cells assessed as accumulation at S phase at 50 uM after 30 hrs using propidium iodide staining by flow cytometry; assay type: functional, cell-based
Outline: (§2)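 U937 cells kept at 200,000 cells/mL, 37 °C, 5% CO2, treated 30 h at 50 or 25 µM. Phase distribution by flow cytometry. Three independent experiments, mean ± SD.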

U-937 [5] = experiment: Induction of apoptosis in human U937 cells at 50 uM after 30 hrs using annexin V/propidium iodide double-staining by FACS analysis; assay type: functional
Outline: (§3)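 U937 cells at 200,000 cells/mL, 37 °C, 5% CO2, exposed 30 h at 50 or 25 µM. Dose–response runs used 5–200 µM, with IC50 taken as the concentration giving 50% apoptosis. Annexin V/propidium iodide double staining, apoptotic subpopulations counted by FACS. Three independent experiments, mean ± SD.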

U-937 [6] = experiment: Induction of apoptosis in human U937 cells after 30 hrs using annexin V/propidium iodide double-staining by FACS analysis; assay type: functional, cell-based; conditions: U-937, 30 h; outline: as §3
U-937 [7] = experiment: Induction of granulocytic differentiation in human U937 after […] using propidium iodide staining by FACS analysis; assay type: functional, cell-based
U-937 [8] = experiment: Inhibition of histone acetyltransferase in human U937 cells assessed as increase of acetylation of histone H3 at K9 at 50 uM after 24 hrs by Western blotting; assay type: cell-based
Outline: (§4)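 U937 cells treated 24 h at 50 µM. Acid-extracted histones (Triton buffer lysis, then 0.2 M HCl overnight at 4 °C) immunoblotted with site-specific antibodies (H3K9/K14/K18/K56ac, H4K5/K8/K16ac, pan-acetyl H4; 1:1000). Loading checked by Ponceau Red staining, or by histone H1 for pan-acetyl H4.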

U-937 [9] = experiment: Inhibition of histone acetyltransferase in human U937 cells assessed as increase of acetylation of histone H3 at K18 at 50 uM after 24 hrs by Western blotting; assay type: cell-based; outline: as §4
U-937 [10] = experiment: Inhibition of histone acetyltransferase in human U937 cells assessed as increase of pan-acetylated histone H4 level at 50 uM after 24 hrs by Western blotting; assay type: cell-based; outline: as §4
U-937 [11] = experiment: Inhibition of histone acetyltransferase in human U937 cells assessed as inhibition of acetylation of histone H3 at K14 at 50 uM after 24 hrs by Western blotting; assay type: cell-based; outline: as §4
U-937 [12] = experiment: Inhibition of histone acetyltransferase in human U937 cells assessed as inhibition of acetylation of histone H3 at K56 at 50 uM after 24 hrs by Western blotting; assay type: cell-based; outline: as §4
U-937 [13] = experiment: Inhibition of histone acetyltransferase in human U937 cells assessed as inhibition of acetylation of histone H4 at K5 at 50 uM after 24 hrs by Western blotting; assay type: cell-based; outline: as §4
U-937 [14] = experiment: Inhibition of histone acetyltransferase in human U937 cells assessed as inhibition of acetylation of histone H4 at K8 at 50 uM after 24 hrs by Western blotting; assay type: cell-based; outline: as §4
U-937 [15] = experiment: Inhibition of histone acetyltransferase in human U937 cells assessed as inhibition of acetylation of histone H4 at K16 at 50 uM after 24 hrs by Western blotting; assay type: cell-based; outline: as §4
Albumin = Albumin (Bos taurus, UniProt P02769); experiment: Binding affinity to bovine serum albumin by surface plasmon resonance assay; conditions: cattle
[16] = target: Histone acetyltransferase p300 (Homo sapiens) (UniProt Q09472); experiment: Binding affinity to immobilized His6-tagged human full-length KAT3B expressed in Sf9 cells by surface plasmon resonance assay
[17] = target: Histone acetyltransferase p300 (Homo sapiens) (UniProt Q09472); experiment: Binding affinity to His6-tagged immobilized human KAT3B catalytic domain expressed in Sf9 cells by surface plasmon resonance assay
MCF7 [18] = experiment: Inhibition of histone acetyltransferase in human MCF7 cells assessed as increase of alpha-tubulin acetylation level at 15 and 30 uM after 15 mins by Western blotting
U-937 [19] = experiment: Inhibition of histone acetyltransferase in human U937 cells assessed as inhibition of acetylation of histone H3 at K9 at 50 uM after 24 hrs by Western blotting; assay type: cell-based; outline: as §4
U-937 [20] = experiment: Inhibition of histone acetyltransferase in human U937 cells assessed as inhibition of acetylation of histone H3 at K18 at 50 uM after 24 hrs by Western blotting; assay type: cell-based; outline: as §4
U-937 [21] = experiment: Cell cycle arrest in human U937 cells assessed as accumulation at S phase at 25 uM after 30 hrs using propidium iodide staining by flow cytometry; assay type: functional, cell-based; outline: as §2
U-937 [22] = experiment: Induction of apoptosis in human U937 cells at 25 uM after 30 hrs using annexin V/propidium iodide double-staining by FACS analysis; assay type: functional, cell-based; outline: as §3
[23] = target: Histone acetyltransferase KAT2B (Homo sapiens) (UniProt Q92831); experiment: Increase of human recombinant KAT2B acetylation activity using histone H4 peptide as substrate at 50 uM after 2 hrs; outline: as §1
[24] = target: Histone deacetylase (Homo sapiens) (UniProt Q13547+O15379+Q9UBN7+Q92769+Q9UQL6+Q8WUI4+Q9BY41+Q96DB2+P56524+Q9UKV0+Q969S8); experiment: Inhibition of HDAC in human U937 cells at 50 uM after 15 mins by Western blotting; assay type: cell-based; conditions: U-937
U-937 [25] = experiment: Inhibition of histone acetyltransferase in human U937 cells assessed as increase of acetylation of histone H3 at K14 at 50 uM after 24 hrs by Western blotting; assay type: cell-based; outline: as §4
U-937 [26] = experiment: Inhibition of histone acetyltransferase in human U937 cells assessed as increase of acetylation of histone H3 at K56 at 50 uM after 24 hrs by Western blotting; assay type: cell-based; outline: as §4
U-937 [27] = experiment: Inhibition of histone acetyltransferase in human U937 cells assessed as increase of acetylation of histone H4 at K5 at 50 uM after 24 hrs by Western blotting; assay type: cell-based; outline: as §4
U-937 [28] = experiment: Inhibition of histone acetyltransferase in human U937 cells assessed as increase of acetylation of histone H4 at K8 at 50 uM after 24 hrs by Western blotting; assay type: cell-based; outline: as §4
U-937 [29] = experiment: Inhibition of histone acetyltransferase in human U937 cells assessed as increase of acetylation of histone H4 at K16 at 50 uM after 24 hrs by Western blotting; assay type: cell-based; outline: as §4
MCF7 [30] = experiment: Inhibition of histone acetyltransferase in human MCF7 cells assessed as increase of alpha-tubulin acetylation level after 15 mins by Western blotting; assay type: cell-based
MCF7 [31] = experiment: Inhibition of histone acetyltransferase in human MCF7 cells assessed as increase of alpha-tubulin acetylation level at 15 uM after 15 mins by Western blotting; assay type: cell-based
Outline: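 MCF-7 cells grown in D-MEM at 200,000 cells/mL, 37 °C, 5% CO2, treated at 15 and 30 µM. Lysis in 50 mM Tris–HCl pH 7.4, 150 mM NaCl, 1% NP40, NaF, PMSF and protease inhibitors, 15 min at 4 °C. Bradford quantitation. Western blot with anti-acetyl-α-tubulin (1:1000), ERK1 as loading control.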

Histone acetyltransferase KAT2B (Homo sapiens), sequence (Q92831 whole entry, looked up, the tested form may be a part): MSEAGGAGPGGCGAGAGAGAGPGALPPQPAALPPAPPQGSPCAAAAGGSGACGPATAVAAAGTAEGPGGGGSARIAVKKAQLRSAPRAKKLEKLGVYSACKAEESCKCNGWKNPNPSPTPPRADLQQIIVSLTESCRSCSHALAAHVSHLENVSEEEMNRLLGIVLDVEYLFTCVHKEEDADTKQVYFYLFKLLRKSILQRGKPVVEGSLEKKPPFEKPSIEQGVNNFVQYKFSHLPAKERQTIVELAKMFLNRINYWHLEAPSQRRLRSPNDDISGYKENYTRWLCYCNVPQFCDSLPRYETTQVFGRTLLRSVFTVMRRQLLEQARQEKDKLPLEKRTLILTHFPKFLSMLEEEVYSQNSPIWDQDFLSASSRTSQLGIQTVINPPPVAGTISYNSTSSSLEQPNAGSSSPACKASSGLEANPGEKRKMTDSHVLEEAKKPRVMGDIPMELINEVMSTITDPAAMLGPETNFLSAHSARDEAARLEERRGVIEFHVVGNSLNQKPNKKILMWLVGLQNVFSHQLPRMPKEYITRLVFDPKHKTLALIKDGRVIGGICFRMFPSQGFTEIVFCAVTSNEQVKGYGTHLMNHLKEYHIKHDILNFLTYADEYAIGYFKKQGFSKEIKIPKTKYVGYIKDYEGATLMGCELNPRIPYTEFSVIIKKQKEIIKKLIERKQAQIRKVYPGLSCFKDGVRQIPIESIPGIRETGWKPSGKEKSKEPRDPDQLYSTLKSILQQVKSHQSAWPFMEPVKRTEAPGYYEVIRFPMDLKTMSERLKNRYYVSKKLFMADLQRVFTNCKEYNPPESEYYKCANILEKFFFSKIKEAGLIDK
CREB-binding protein (Homo sapiens), sequence (Q92793 2-2442 limits assumed): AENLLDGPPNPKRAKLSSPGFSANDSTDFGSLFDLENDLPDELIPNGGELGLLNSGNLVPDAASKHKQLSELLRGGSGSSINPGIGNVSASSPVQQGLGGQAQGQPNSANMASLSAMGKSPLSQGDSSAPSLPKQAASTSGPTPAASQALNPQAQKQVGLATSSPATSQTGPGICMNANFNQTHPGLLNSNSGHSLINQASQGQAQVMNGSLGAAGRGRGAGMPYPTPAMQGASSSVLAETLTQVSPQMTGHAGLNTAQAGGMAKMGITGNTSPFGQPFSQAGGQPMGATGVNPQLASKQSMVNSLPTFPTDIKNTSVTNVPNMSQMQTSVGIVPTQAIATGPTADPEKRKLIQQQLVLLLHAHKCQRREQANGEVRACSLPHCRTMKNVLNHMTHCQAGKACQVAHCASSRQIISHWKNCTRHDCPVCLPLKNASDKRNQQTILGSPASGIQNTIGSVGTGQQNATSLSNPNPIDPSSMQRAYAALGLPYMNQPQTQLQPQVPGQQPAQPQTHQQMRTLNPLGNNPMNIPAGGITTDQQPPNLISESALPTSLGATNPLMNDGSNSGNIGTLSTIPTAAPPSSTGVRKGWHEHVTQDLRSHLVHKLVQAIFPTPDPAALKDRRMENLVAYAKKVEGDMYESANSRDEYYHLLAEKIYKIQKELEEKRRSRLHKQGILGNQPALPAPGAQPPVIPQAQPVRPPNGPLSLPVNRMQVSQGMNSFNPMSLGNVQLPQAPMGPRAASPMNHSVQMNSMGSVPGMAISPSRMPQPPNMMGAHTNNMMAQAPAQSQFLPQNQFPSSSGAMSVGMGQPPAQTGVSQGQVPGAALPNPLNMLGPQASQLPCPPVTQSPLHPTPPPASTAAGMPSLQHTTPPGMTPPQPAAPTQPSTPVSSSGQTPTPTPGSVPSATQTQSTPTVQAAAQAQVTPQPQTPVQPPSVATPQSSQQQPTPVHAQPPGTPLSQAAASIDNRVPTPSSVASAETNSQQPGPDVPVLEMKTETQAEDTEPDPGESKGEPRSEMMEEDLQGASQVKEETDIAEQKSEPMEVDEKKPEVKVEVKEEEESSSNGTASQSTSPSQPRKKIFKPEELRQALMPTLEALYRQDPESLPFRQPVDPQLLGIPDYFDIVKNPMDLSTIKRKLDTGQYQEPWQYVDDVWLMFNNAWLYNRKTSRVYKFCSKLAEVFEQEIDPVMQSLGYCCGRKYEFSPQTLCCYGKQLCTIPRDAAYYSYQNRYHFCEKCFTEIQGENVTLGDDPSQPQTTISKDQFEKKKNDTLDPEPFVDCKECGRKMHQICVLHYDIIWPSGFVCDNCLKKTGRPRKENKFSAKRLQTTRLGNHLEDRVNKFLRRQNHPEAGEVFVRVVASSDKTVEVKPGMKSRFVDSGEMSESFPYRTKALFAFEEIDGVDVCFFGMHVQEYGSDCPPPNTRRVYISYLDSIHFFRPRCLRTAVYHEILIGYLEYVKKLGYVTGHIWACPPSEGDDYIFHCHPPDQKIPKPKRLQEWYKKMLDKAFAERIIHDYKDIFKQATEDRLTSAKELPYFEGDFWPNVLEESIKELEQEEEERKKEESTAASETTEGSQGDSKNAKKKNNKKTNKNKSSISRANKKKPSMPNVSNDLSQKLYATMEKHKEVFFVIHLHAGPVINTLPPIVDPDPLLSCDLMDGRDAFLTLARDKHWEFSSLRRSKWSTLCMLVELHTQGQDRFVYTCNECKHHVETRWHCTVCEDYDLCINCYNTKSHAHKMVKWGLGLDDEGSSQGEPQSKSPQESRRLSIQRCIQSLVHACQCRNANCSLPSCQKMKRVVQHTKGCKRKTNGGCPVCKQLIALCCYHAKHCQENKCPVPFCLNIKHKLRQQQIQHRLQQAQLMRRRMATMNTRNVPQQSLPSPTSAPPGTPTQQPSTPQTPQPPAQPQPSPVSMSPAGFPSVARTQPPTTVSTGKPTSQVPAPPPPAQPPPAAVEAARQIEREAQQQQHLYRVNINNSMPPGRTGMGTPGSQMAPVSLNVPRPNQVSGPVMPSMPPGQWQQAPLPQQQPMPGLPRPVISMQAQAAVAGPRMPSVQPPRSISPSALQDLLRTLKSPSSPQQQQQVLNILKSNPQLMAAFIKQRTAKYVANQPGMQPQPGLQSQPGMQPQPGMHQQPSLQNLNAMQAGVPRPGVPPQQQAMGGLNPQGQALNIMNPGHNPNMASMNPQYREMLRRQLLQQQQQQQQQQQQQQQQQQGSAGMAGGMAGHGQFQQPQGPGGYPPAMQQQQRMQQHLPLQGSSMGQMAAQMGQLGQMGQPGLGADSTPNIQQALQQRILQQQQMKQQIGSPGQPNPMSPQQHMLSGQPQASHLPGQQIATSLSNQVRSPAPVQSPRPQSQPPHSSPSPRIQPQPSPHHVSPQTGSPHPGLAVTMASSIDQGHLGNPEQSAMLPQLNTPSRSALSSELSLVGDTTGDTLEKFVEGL
Albumin, sequence (P02769 whole entry): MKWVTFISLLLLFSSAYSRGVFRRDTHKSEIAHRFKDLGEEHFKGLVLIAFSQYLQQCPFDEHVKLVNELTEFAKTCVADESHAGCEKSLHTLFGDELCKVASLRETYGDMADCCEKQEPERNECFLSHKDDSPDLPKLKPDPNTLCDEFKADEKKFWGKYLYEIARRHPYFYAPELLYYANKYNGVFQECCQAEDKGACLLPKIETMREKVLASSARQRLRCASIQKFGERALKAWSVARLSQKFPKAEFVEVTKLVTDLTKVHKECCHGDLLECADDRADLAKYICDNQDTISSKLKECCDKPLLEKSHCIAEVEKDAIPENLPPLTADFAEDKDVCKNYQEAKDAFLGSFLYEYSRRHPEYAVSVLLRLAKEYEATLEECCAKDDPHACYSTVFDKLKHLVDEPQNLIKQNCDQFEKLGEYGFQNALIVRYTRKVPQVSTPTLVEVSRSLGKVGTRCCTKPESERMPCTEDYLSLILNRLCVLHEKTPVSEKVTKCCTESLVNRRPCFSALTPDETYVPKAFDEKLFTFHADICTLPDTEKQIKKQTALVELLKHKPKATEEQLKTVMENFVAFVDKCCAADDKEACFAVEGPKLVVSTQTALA

Structure (SMILES) | inhibition [1] | inhibition [2] | IC50 (U-937 [6]) [µM] | Activity (Albumin) | Activity [16] | Activity [17] | inhibition (U-937 [3]) | Activity (U-937 [4]) | Activity (U-937 [5]) | Activity (U-937 [7]) | inhibition (U-937 [11]) | inhibition (U-937 [12]) | inhibition (U-937 [13]) | inhibition (U-937 [14]) | inhibition (U-937 [15]) | inhibition (MCF7 [18]) | inhibition (U-937 [19]) | inhibition (U-937 [20]) | Activity (U-937 [21]) | Activity (U-937 [22]) | other results
CCCCCCCCCCCC=C(C(=O)OCC)C(=O)OCC | Active | Active | 84.2 | Not Active | Dose-dependent effect | inactive | Active | Active | 60.2% | inactive | Active | Active | Active | inactive | Active | inactive |  |  |  |  | inhibition (U-937 [8]): Active; inhibition (U-937 [9]): Active; inhibition (U-937 [10]): Active
CCCCCCCCCCC=C(C(=O)OCC)C(=O)OCC | Active | Active | 156 | Not Active | Dose-dependent effect | inactive | Active | Active | 25.4% | inactive | Active | Active | Active | inactive | Active | inactive | Active | Active |  |  | 
CCCCCCCCCCCCCC=C(C(=O)OCC)C(=O)OCC | Active |  | 42.9 | Not Active | Dose-dependent effect | Dose-dependent effect | Active | Active | 51.8% | inactive | Active | Active | Active | inactive | Active | inactive | Active | Active |  |  | Activity [23]: Active; inhibition [24]: inactive
CCCCCCCCCCCCCNC=C(C(=O)OCC)C(=O)OCC | Active |  |  |  |  |  |  |  |  | inactive |  |  |  |  |  |  |  |  | inactive | inactive | Activity [23]: Active; inhibition (MCF7 [30]): Dose-dependent effect

The next lines start with results.

inhibition [1] | inhibition [2] | IC50 (U-937 [6]) [µM] | Activity (Albumin) | Activity [16] | Activity [17] | Structure (SMILES) | inhibition (U-937 [3]) | Activity (U-937 [4]) | Activity (U-937 [5]) | Activity (U-937 [7]) | inhibition (U-937 [11]) | inhibition (U-937 [12]) | inhibition (U-937 [13]) | inhibition (U-937 [14]) | inhibition (U-937 [15]) | inhibition (MCF7 [18]) | inhibition (U-937 [19]) | inhibition (U-937 [20]) | Activity (U-937 [21]) | Activity (U-937 [22]) | other results
79% | Active |  | Not Active | Dose-dependent effect | inactive | CCCCCCCCCCCCCCC=C(C(C)=O)C(C)=O | Active | Active | Active | inactive | Active | inactive | inactive | inactive | inactive | inactive | Active | inactive |  |  | 
inactive | Active |  |  |  |  | CCCCCCCCCCCCC=C(C(=O)OCC)C(=O)OCC |  |  |  | inactive | inactive | inactive | inactive | inactive | inactive |  | Active | Active | inactive | inactive | 
79% |  | 44.9 | Not Active | Dose-dependent effect | Dose-dependent effect | CCCCCCCCCCCCCCC=C(C(=O)OCC)C(=O)OCC | Active | Active | 94.4% | inactive |  |  |  | inactive |  | inactive |  |  |  |  | Activity [23]: Active; inhibition [24]: inactive; inhibition (U-937 [8]): Active; inhibition (U-937 [9]): Active; inhibition (U-937 [10]): Active; inhibition (U-937 [25]): inactive; inhibition (U-937 [26]): inactive; inhibition (U-937 [27]): inactive; inhibition (U-937 [28]): inactive; inhibition (U-937 [29]): inactive
Active | Active |  |  |  |  | CCCCCCCCCCCCCCCC(O)=C(C(=O)OCC)C(=O)OCC |  |  |  | inactive |  |  |  |  |  |  |  |  | inactive | inactive | inhibition (MCF7 [31]): Active
